Tested on: not listed separately
Test: Partition coefficient (logD7.4)
Format: physicochemical
Settings: octanol/water, pH 7.4

First: Nc1ccc(CNc2nc3ccccc3c(=O)o2)cc1
Second: O=c1oc(Nc2ccccc2)nc2ccccc12
The logD of the first is lower: 2 for the first, 3.5 for the second.

First: Cc1cccc2c(=O)oc(C(C)(C)C)nc12
Second: Cc1cccc2nc(NC(C)C)oc(=O)c12
The logD of the first is higher: 4 for the first, 3 for the second.

First: CC(C)NC(=O)[C@H](CCC(N)=O)Nc1nc2ccccc2c(=O)o1
Second: CCCNc1nc2ccccc2c(=O)o1
The logD of the first is lower: -0.3 for the first, 2.4 for the second.

First: CCc1ccc2c(=O)oc(NC(C)C)nc2c1
Second: CCNc1ccc2c(=O)oc(NC(C)C)nc2c1
The logD of the first is higher: 3.2 for the first, 2.4 for the second.

First: CCOc1nc2cc(N)cc(CC)c2c(=O)o1
Second: COC(=O)[C@H](CC(C)C)Nc1nc2cccc(C)c2c(=O)o1
The logD of the first is lower: 2.7 for the first, 3.7 for the second.

First: NC(=O)[C@@H]1CCCN1c1nc2ccccc2c(=O)o1
Second: O=c1oc(N2CCCCC2)nc2ccccc12
The logD of the first is lower: 0.4 for the first, 3 for the second.

Compared with Cc1nc2ccccc2c(=O)o1, CNc1nc2ccccc2c(=O)o1 is higher in logD: 1.3 for the first, 1.7 for the second.

Compared with COC(=O)C(Nc1nc2ccccc2c(=O)o1)c1ccccc1 (centres undefined), CCCCNc1nc2ccccc2c(=O)o1 is higher in logD: 2.6 for the first, 3.1 for the second.

Going from Cc1cccc2nc(C(F)(F)C(F)(F)C(F)(F)F)oc(=O)c12 to CC(C)N(c1nc2ccccc2c(=O)o1)C(C)C, the logD rises from 2.9 to 3.7.

Work on CCCCCCNc1nc2ccccc2c(=O)o1 yielded a logD of 3.8.

Tested on: not listed separately
Test: Alkaline hydrolysis rate of the compound
Format: ADME
Settings: not given
In short: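 Alkaline hydrolysis rate constants measured at several pH values at 25 °C. Loss of the long-wavelength UV chromophore (λmax typically 300-345 nm) was followed by spectrophotometer.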

Going from O=c1oc(N2CCOCC2)nc2ccccc12 to NC(=O)[C@@H]1CCCN1c1nc2ccccc2c(=O)o1, the “Log kOH-” value falls from 1.5 to 1.21.

Nc1ccc(CNc2nc3ccccc3c(=O)o2)cc1 and Nc1cccc(CNc2nc3ccccc3c(=O)o2)c1 are within 0.2 log units of each other in “Log kOH-” value: 1.36 for the first, 1.18 for the second.

CCSc1nc2ccc(C)cc2c(=O)o1 and CCSc1nc2ccc(N(C)C)cc2c(=O)o1 are within 0.2 log units of each other in “Log kOH-” value: 1.95 for the first, 1.76 for the second.

Compared with Cc1cccc2c(=O)oc(C(C)(C)C)nc12, CC(C)(C)c1nc2ccccc2c(=O)o1 is higher in “Log kOH-” value: 0.82 for the first, 1.38 for the second.

First: CC(C)NC(=O)[C@H](CCC(N)=O)Nc1nc2ccccc2c(=O)o1
Second: CCC(C)Nc1nc2ccccc2c(=O)o1 (centres undefined)
The “Log kOH-” value of the first is higher: 1.3 for the first, 0.92 for the second.

Cc1nc2cccc(C)c2c(=O)o1 and CCc1cccc2nc(C)oc(=O)c12 are within 0.2 log units of each other in “Log kOH-” value: 0.85 for the first, 0.73 for the second.

First: COc1cccc2nc(C(F)(F)F)oc(=O)c12
Second: COc1cccc2nc(C)oc(=O)c12
The “Log kOH-” value of the first is higher: 3.54 for the first, 0.83 for the second.

Compared with CCc1ccc2c(=O)oc(NC(C)C)nc2c1, CC(C)Nc1nc2cc(N)ccc2c(=O)o1 is lower in “Log kOH-” value: 0.69 for the first, -0.46 for the second.

First: CCOc1nc2cc(N)cc(CC)c2c(=O)o1
Second: CCOc1nc2cccc(CBr)c2c(=O)o1
The “Log kOH-” value of the first is lower: -0.54 for the first, 1.93 for the second.

CCc1cccc2nc(N[C@@H](CC(C)C)C(=O)OC)oc(=O)c12 and COC(=O)[C@H](CC(C)C)Nc1nc2cccc(C)c2c(=O)o1 are within 0.2 log units of each other in “Log kOH-” value: 0.48 for the first, 0.59 for the second.

Compared with Cc1nc2ccccc2c(=O)o1, CSc1nc2ccccc2c(=O)o1 is higher in “Log kOH-” value: 1.69 for the first, 2.16 for the second.

First: O=c1oc(Nc2ccccc2)nc2ccccc12
Second: COC(=O)C(Nc1nc2ccccc2c(=O)o1)c1ccccc1 (centres undefined)
The “Log kOH-” value of the first is lower: 1.18 for the first, 1.39 for the second.

First: CCc1cc(OC)cc2nc(NC(C)C)oc(=O)c12
Second: Cc1cccc2nc(NC(C)C)oc(=O)c12
The “Log kOH-” value of the first is lower: -0.6 for the first, 0.41 for the second.

Compared with CN(C)c1ccc(CNc2nc3ccccc3c(=O)o2)cc1, Cc1cccc2c(=O)oc(NCc3ccccc3)nc12 is lower in “Log kOH-” value: 1.81 for the first, 0.92 for the second.

Going from O=c1oc(CBr)nc2ccccc12 to CNc1nc2ccccc2c(=O)o1, the “Log kOH-” value falls from 2.06 to 1.38.

Going from CCCCNc1nc2c(C)cccc2c(=O)o1 to CCCCNc1nc2cccc(C)c2c(=O)o1, the “Log kOH-” value falls from 0.86 to 0.41.

Going from Cc1cccc2nc(C(F)(F)C(F)(F)C(F)(F)F)oc(=O)c12 to O=c1oc(C(F)(F)C(F)(F)C(F)(F)F)nc2ccccc12, the “Log kOH-” value rises from 2.75 to 3.27.

First: CC(C)N(c1nc2ccccc2c(=O)o1)C(C)C
Second: CC(C)COC(=O)N(C)c1nc2ccccc2c(=O)o1
The “Log kOH-” value of the first is lower: 0.79 for the first, 2.21 for the second.

C[C@H](N)C(=O)c1nc2ccccc2c(=O)o1 and CC(C)COc1nc2ccccc2c(=O)o1 are within 0.2 log units of each other in “Log kOH-” value: 1.76 for the first, 1.83 for the second.

Going from CCOc1nc2ccccc2c(=O)o1 to CCOC(=O)CSc1nc2ccccc2c(=O)o1, the “Log kOH-” value rises from 1.91 to 2.93.

Compared with CCCCCCCCNc1nc2ccccc2c(=O)o1, CCCCCCNc1nc2ccccc2c(=O)o1 is higher in “Log kOH-” value: 0.03 for the first, 0.96 for the second.

Compared with CCSc1nc2cccc(CC)c2c(=O)o1, CCc1cccc2nc(N)oc(=O)c12 is lower in “Log kOH-” value: 1.37 for the first, -0.08 for the second.

First: CCCCN(C(C)=O)c1nc2ccccc2c(=O)o1
Second: CCCCNc1nc2ccccc2c(=O)o1
The “Log kOH-” value of the first is higher: 2.48 for the first, 1.09 for the second.

Going from CCN(CC)c1ccc2c(=O)oc(NC(C)C)nc2c1 to Cc1cccc2c(=O)oc(NC(C)C)nc12, the “Log kOH-” value rises from -0.99 to 0.69.

Going from Cc1ccc(C)c2c(=O)oc(NC(C)C)nc12 to CCOC(=O)Nc1ccc2c(=O)oc(OCC)nc2c1, the “Log kOH-” value rises from 0.2 to 1.46.

Molecular target: T1, Neutrophil elastase (Homo sapiens, UniProt P08246)
T1 sequence (P08246 whole entry): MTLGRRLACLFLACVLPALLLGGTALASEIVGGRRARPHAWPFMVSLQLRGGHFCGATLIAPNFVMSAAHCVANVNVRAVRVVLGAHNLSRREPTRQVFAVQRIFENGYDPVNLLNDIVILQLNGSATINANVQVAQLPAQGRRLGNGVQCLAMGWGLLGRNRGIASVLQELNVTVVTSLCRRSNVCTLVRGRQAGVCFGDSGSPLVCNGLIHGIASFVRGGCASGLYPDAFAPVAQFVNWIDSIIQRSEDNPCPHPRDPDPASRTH
Test: Inhibition of human leukocyte elastase
Settings: not given

O=c1oc(N2CCOCC2)nc2ccccc12 and O=c1oc(N2CCCCC2)nc2ccccc12 are within 1.5-fold of each other in Ki: 708 nM for the first, 646 nM for the second.

Nc1ccc(CNc2nc3ccccc3c(=O)o2)cc1 and Nc1cccc(CNc2nc3ccccc3c(=O)o2)c1 are within 1.5-fold of each other in Ki: 1230 nM for the first, 1580 nM for the second.

Going from CCSc1nc2ccc(C)cc2c(=O)o1 to CCSc1nc2ccc(N(C)C)cc2c(=O)o1, the Ki rises from 170 nM to 339 nM (2-fold).

Going from Cc1cccc2c(=O)oc(C(C)(C)C)nc12 to CC(C)(C)c1nc2ccccc2c(=O)o1, the Ki falls from 55000 nM to 8910 nM (6.2-fold).

Compared with CC(C)NC(=O)[C@H](CCC(N)=O)Nc1nc2ccccc2c(=O)o1, CCC(C)Nc1nc2ccccc2c(=O)o1 (centres undefined) is 13-fold lower in Ki: 550 nM for the first, 43.7 nM for the second.

Going from Cc1nc2cccc(C)c2c(=O)o1 to CCc1cccc2nc(C)oc(=O)c12, the Ki falls from 1000 nM to 120 nM (8.3-fold).

Going from COc1cccc2nc(C(F)(F)F)oc(=O)c12 to COc1cccc2nc(C)oc(=O)c12, the Ki rises from 417 nM to 14500 nM (35-fold).

Compared with CCc1ccc2c(=O)oc(NC(C)C)nc2c1, CCNc1ccc2c(=O)oc(NC(C)C)nc2c1 is 3.8-fold higher in Ki: 182 nM for the first, 692 nM for the second. The first binds more tightly here.

Going from CCOc1nc2cc(N)cc(CC)c2c(=O)o1 to CCOc1nc2cccc(CBr)c2c(=O)o1, the Ki falls from 10 nM to 0.0676 nM (150-fold). The second binds more tightly here.

Going from CCc1cccc2nc(N[C@@H](CC(C)C)C(=O)OC)oc(=O)c12 to COC(=O)[C@H](CC(C)C)Nc1nc2cccc(C)c2c(=O)o1, the Ki rises from 12 nM to 251 nM (21-fold). The first binds more tightly here.

First: NC(=O)[C@@H]1CCCN1c1nc2ccccc2c(=O)o1
Second: C[C@H](N)C(=O)c1nc2ccccc2c(=O)o1
The Ki of the first is 3.2-fold lower: 240 nM for the first, 759 nM for the second.

Compared with Cc1nc2ccccc2c(=O)o1, CSc1nc2ccccc2c(=O)o1 is 230-fold lower in Ki: 4790 nM for the first, 20.9 nM for the second.

Compared with O=c1oc(Nc2ccccc2)nc2ccccc12, COC(=O)C(Nc1nc2ccccc2c(=O)o1)c1ccccc1 (centres undefined) is 240-fold lower in Ki: 11000 nM for the first, 46.8 nM for the second. The second binds more tightly here.

Compared with CCc1cc(OC)cc2nc(NC(C)C)oc(=O)c12, CCN(CC)c1ccc2c(=O)oc(NC(C)C)nc2c1 is 500-fold higher in Ki: 11 nM for the first, 5500 nM for the second. The first binds more tightly here.

CN(C)c1ccc(CNc2nc3ccccc3c(=O)o2)cc1 and Cc1cccc2c(=O)oc(NCc3ccccc3)nc12 are the same in Ki: 2000 nM for the first, 2000 nM for the second.

Compared with O=c1oc(CBr)nc2ccccc12, CCOc1nc2ccccc2c(=O)o1 is 150-fold lower in Ki: 955 nM for the first, 6.46 nM for the second. The second binds more tightly here.

CCCCNc1nc2c(C)cccc2c(=O)o1 and Cc1cccc2c(=O)oc(NC(C)C)nc12 are within 1.5-fold of each other in Ki: 407 nM for the first, 589 nM for the second.

Going from Cc1cccc2nc(C(F)(F)C(F)(F)C(F)(F)F)oc(=O)c12 to O=c1oc(C(F)(F)C(F)(F)C(F)(F)F)nc2ccccc12, the Ki rises from 30.9 nM to 91.2 nM (3-fold). The first binds more tightly here.

First: CC(C)N(c1nc2ccccc2c(=O)o1)C(C)C
Second: CC(C)COC(=O)N(C)c1nc2ccccc2c(=O)o1
The Ki of the first is 960-fold higher: 2570 nM for the first, 2.69 nM for the second. The second binds more tightly here.

First: CCCCCCCCNc1nc2ccccc2c(=O)o1
Second: CCCCN(C(C)=O)c1nc2ccccc2c(=O)o1
The Ki of the first is 3200-fold higher: 31600 nM for the first, 10 nM for the second.

Going from CCOC(=O)CSc1nc2ccccc2c(=O)o1 to CC(C)COc1nc2ccccc2c(=O)o1, the Ki falls from 72.4 nM to 11.5 nM (6.3-fold). The second binds more tightly here.

Compared with CC(C)Nc1nc2cc(N)ccc2c(=O)o1, Cc1ccc(C)c2c(=O)oc(NC(C)C)nc12 is 120-fold lower in Ki: 776 nM for the first, 6.61 nM for the second.

CCOC(=O)Nc1ccc2c(=O)oc(OCC)nc2c1 gave a Ki of 17.8 nM.

Reference: ChEMBL document CHEMBL1125034, “Design and synthesis of 4H-3,1-benzoxazin-4-ones as potent alternate substrate inhibitors of human leukocyte elastase” (J Med Chem, 1990)
